The source of these data is ChEMBL document CHEMBL3826935, “Synthesis and Pharmacology of (Pyridin-2-yl)methanol Derivatives as Novel and Selective Transient Receptor Potential Vanilloid 3 Antagonists” (J Med Chem, 2016).

A value given as a limit tells only on which side of the number the result lay.

The target of data set [1] is T1, Transient receptor potential cation channel subfamily V member 3 (Homo sapiens) (UniProt Q8NET8).
T1 sequence (whole entry): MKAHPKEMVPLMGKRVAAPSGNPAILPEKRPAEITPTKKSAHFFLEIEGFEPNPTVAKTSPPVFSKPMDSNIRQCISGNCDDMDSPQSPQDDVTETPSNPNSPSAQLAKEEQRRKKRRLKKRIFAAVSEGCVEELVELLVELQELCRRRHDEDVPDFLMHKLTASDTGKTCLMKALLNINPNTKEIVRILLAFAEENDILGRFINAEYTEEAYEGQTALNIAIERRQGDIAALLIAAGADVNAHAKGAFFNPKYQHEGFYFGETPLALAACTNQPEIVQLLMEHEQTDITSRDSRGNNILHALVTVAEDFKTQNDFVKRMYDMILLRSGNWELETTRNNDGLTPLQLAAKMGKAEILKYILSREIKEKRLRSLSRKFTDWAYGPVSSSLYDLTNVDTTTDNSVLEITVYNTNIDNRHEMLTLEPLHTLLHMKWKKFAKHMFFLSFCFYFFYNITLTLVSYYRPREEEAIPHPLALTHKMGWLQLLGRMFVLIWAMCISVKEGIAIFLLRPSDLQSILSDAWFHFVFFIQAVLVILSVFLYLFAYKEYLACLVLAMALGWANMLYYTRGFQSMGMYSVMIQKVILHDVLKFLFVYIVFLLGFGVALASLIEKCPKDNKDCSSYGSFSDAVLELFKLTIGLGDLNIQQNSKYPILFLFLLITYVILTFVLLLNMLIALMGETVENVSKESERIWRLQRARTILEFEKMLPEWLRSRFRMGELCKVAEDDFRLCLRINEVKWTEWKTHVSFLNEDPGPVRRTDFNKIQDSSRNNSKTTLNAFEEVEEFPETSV
Description: Antagonist activity at human TRPV3 expressed in recombinant HEK293 cells assessed as inhibition of 2-APB induced calcium flux by FLIPR analysis. It is filed as cell-based. The essentials: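 HEK293 cells stably expressing human TRPV3 (I25V variant), plated the day before in DMEM + 10% FBS at 37 °C, 5% CO2. Calcium 4 dye loaded in Ca/Mg-free HEPES D-PBS pH 7.4 for 1–2 h at room temperature. Compound dilutions added with 3 min baseline, then 2-APB at 60 µM final; Ca2+ flux read 3 min on FLIPR. Kb from at least duplicates, averaged across independent runs.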

The subject of data set [2] is Liver microsome. Put plainly: Unbound intrinsic clearance in rat liver microsomes after 5 hrs by LC-MS/MS analysis. It is filed as ADME. The essentials:
(§1)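 Microsomal stability run in an automated high-throughput plate format. Intrinsic clearance corrected for nonspecific microsomal binding using measured unbound fraction (fu,mic), reported as unbound Clint in L/h/kg.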

The subject of data set [3] is Liver microsome. Put plainly: Unbound intrinsic clearance in human liver microsomes after 5 hrs by LC-MS/MS analysis. It counts as ADME. The gist of the method:
as §1

For data set [4], the species on record is Rattus norvegicus. Description: Cardiotoxicity in rat assessed as increase in cardiac contractility at plasma concentration of 4.7 ug/ml. It is filed as toxicity, organism-based.
The species named for data set [5] is Rattus norvegicus. Description: Cardiotoxicity in rat assessed as increase in mean arterial pressure. It counts as toxicity, organism-based, Artery. The following applies: in vivo.
Data set [6] concerns the target T2, Nuclear receptor subfamily 1 group I member 2 (Homo sapiens, UniProt O75469).
T2 sequence (O75469 whole entry): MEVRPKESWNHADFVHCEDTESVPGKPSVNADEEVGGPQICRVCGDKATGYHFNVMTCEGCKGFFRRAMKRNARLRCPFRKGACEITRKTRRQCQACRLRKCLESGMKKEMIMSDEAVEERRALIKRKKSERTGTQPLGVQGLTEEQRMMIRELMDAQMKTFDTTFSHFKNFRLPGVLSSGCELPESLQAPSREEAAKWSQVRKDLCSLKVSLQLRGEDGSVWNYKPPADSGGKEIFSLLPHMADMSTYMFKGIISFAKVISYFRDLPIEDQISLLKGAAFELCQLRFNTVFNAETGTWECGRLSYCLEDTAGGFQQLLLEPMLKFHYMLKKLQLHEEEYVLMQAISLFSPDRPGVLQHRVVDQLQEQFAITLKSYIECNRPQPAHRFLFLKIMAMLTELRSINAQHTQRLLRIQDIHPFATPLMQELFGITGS
Put plainly: Activation of human PXR. It counts as ADME. Particulars: human; call rule not given here.

Consider `O[C@H](c1ccccn1)[C@]1(c2ccc(Cl)c(Cl)c2)CCCO1`, for which the Kb in data set [1] came out at 470 nM.
On to `O[C@H](c1ccccn1)C1(c2cccc(OC(F)(F)F)c2)CCC1`, for which the Kb in data set [1] amounted to 80 nM. Further, the CL free stood at 1720 mL/min/kg with Liver microsome [2] and 2220 mL/min/kg with Liver microsome [3].
Taken in the same sequence, the figures for `OC(c1ccccn1)C1(c2ccccc2OC(F)(F)F)CCC1` (racemic) were 550 nM, 1830 mL/min/kg and 1230 mL/min/kg.
Consider `C[C@]1(O)C[C@@](c2ccnc(C(F)(F)F)c2)([C@H](O)c2ccccn2)C1`, for which the Kb in data set [1] is 4270 nM. The CL free with Liver microsome [2] came to 50 mL/min/kg; with Liver microsome [3] it was 67 mL/min/kg. Also, the Activity result was “Non-toxic” in the data set filed under Rattus norvegicus [4], “Non-toxic” in the data set filed under Rattus norvegicus [5] and “Not Active” in data set [6].
Regarding `OC(c1ccccn1)C1(c2ccc(Cl)c(Cl)c2)CCOC1` (stereo not given), the Kb in data set [1] stood at 630 nM. The figures for the CL free in the data set on Liver microsome [2] and in the data set with Liver microsome [3] were 983 mL/min/kg and 417 mL/min/kg, respectively.
As to `C[C@]1(O)C[C@@](c2cccc(C(F)(F)F)c2)([C@H](O)c2ccccn2)C1`, the Kb in data set [1] is 300 nM. The CL free amounted to 317 mL/min/kg with Liver microsome [2] and 150 mL/min/kg with Liver microsome [3]. The Activity result is recorded as “Non-toxic” in the data set filed under Rattus norvegicus [4], “Non-toxic” in the data set listed under Rattus norvegicus [5] and “Not Active” in data set [6].
In the case of `C[C@]1(c2ccc(OC(F)(F)F)cc2)C[C@@](O)(c2ccccn2)CO1`, the Kb in data set [1] is 2460 nM. The CL free was determined as 150 mL/min/kg in the data set with Liver microsome [2] and 120 mL/min/kg with Liver microsome [3].
On to `OC(c1ccccn1)C1(c2ccc(Cl)c(Cl)c2)COC1` (stereo not given), for which, in data set [1], the Kb was 7370 nM. Further, the CL free with Liver microsome [2] worked out at 417 mL/min/kg; in the data set with Liver microsome [3], 130 mL/min/kg.
Regarding `C[C@]1(O)C[C@@](c2cccc(OC(F)(F)F)c2)([C@H](O)c2ccccn2)C1`, the Kb in data set [1] was 280 nM. For the same compound, the CL free worked out at 200 mL/min/kg with Liver microsome [2] and 167 mL/min/kg with Liver microsome [3]. Further, the results for the Activity entry (in the data set listed under Rattus norvegicus [4]; in the data set listed under Rattus norvegicus [5]; in data set [6]) were “Non-toxic”, “Non-toxic” and “Not Active”, respectively.
`OC(c1ncccn1)C1(c2ccc(OC(F)(F)F)cc2)CCC1` (racemic): the Kb in data set [1] was determined as 1540 nM. The CL free is 483 mL/min/kg with Liver microsome [2] and 100 mL/min/kg in the data set on Liver microsome [3].
For `OC(c1ncccc1F)C1(c2ccc(Cl)c(Cl)c2)CCC1` (racemic), in that order: 610 nM, 3000 mL/min/kg and 833 mL/min/kg.
Consider `O[C@H](c1ccccn1)[C@@]1(c2ccc(Cl)c(Cl)c2)CCO1`, for which the Kb in data set [1] is 380 nM. The CL free with Liver microsome [2] was 1000 mL/min/kg; in the data set on Liver microsome [3] it was 217 mL/min/kg.
In the case of `O[C@H](c1ccccn1)[C@]1(c2cc(C(F)(F)F)ccn2)C[C@H](O)C1`, the Kb in data set [1] is 270 nM. In addition, the values for the CL free in the data set with Liver microsome [2] and with Liver microsome [3] were 50 mL/min/kg and 33 mL/min/kg, respectively. Moreover, the Activity entry in the data set listed under Rattus norvegicus [4] is “Non-toxic”; in the data set listed under Rattus norvegicus [5], “Non-toxic”; in data set [6], “Not Active”.
Turning to `O[C@H](c1ccccn1)[C@]1(c2ccnc(C(F)(F)F)c2)C[C@H](O)C1`, in data set [1], the Kb came out at 60 nM. Besides, the CL free in the data set on Liver microsome [2] turned out to be 50 mL/min/kg; with Liver microsome [3], 33 mL/min/kg. The Activity entry in the data set listed under Rattus norvegicus [4] was “Non-toxic”; in the data set filed under Rattus norvegicus [5], “Non-toxic”; in data set [6] it was “Not Active”.
In the case of `O[C@H](c1ccccn1)C1(c2ccc(OC(F)(F)F)cc2)CCC1`, the Kb in data set [1] amounted to 140 nM. Moreover, the figures for the CL free in the data set with Liver microsome [2] and in the data set on Liver microsome [3] were 1050 mL/min/kg and 333 mL/min/kg, respectively.
On to `O[C@H](c1ccccn1)[C@@]1(c2ccc(Cl)c(Cl)c2)CCCO1`, for which, in data set [1], the Kb turned out to be 43 nM. Moreover, the results for the CL free in the data set with Liver microsome [2] and in the data set on Liver microsome [3] were 2980 mL/min/kg and 383 mL/min/kg, respectively.
As for `O[C@H](c1ccccn1)[C@]1(c2cccc(OC(F)(F)F)c2)C[C@H](O)C1`, in data set [1], the Kb turned out to be 40 nM. Further, the CL free with Liver microsome [2] came to 120 mL/min/kg; in the data set with Liver microsome [3], 150 mL/min/kg. The Activity entry in the data set filed under Rattus norvegicus [4] is “Non-toxic”; in the data set filed under Rattus norvegicus [5], “Non-toxic”; in data set [6], “Not Active”.
`C[C@]1(O)C[C@@](c2ccc(OC(F)(F)F)cc2)([C@@H](O)c2ccccn2)C1`: the Kb in data set [1] is greater than 10400 nM. The CL free in the data set on Liver microsome [2] was 100 mL/min/kg; in the data set on Liver microsome [3] it was 50 mL/min/kg. The figures for the Activity entry (in the data set filed under Rattus norvegicus [4]; in the data set listed under Rattus norvegicus [5]; in data set [6]) were “Non-toxic”, “Non-toxic” and “Not Active”, respectively.
`O[C@]1(c2ccccn2)CC[C@@H](c2ccc(C(F)(F)F)cc2)C1`: the Kb in data set [1] amounted to 130 nM. Moreover, the CL free came out at 7670 mL/min/kg in the data set on Liver microsome [2] and 383 mL/min/kg in the data set on Liver microsome [3].
In the case of `CN1CC(c2ccc(C(F)(F)F)cc2)(C(O)c2ccccn2)C1` (stereo not given), the Kb in data set [1] was 6630 nM. Besides, the CL free in the data set on Liver microsome [2] came to 120 mL/min/kg; with Liver microsome [3] it was 50 mL/min/kg.
As to `O[C@@]1(c2ccccn2)CC[C@@H](c2ccc(C(F)(F)F)cc2)C1`, in data set [1], the Kb came to 240 nM. Further, the CL free in the data set with Liver microsome [2] came to 2520 mL/min/kg; in the data set on Liver microsome [3], 150 mL/min/kg.
For `CC(O)(c1ccccn1)C1(c2ccc(Cl)c(Cl)c2)CCC1` (racemic), in that order: 3400 nM, 6330 mL/min/kg and 1670 mL/min/kg.
As for `OC(c1cc(F)ccn1)C1(c2ccc(Cl)c(Cl)c2)CCC1` (racemic), the Kb in data set [1] stood at 640 nM. Also, the results for the CL free with Liver microsome [2] and in the data set with Liver microsome [3] were 3850 mL/min/kg and 533 mL/min/kg, respectively.
In the case of `OC(c1ccc(F)cn1)C1(c2ccc(Cl)c(Cl)c2)CCC1` (racemic), in data set [1], the Kb was 910 nM. In addition, the CL free in the data set with Liver microsome [2] was 3170 mL/min/kg; in the data set on Liver microsome [3], 767 mL/min/kg.
Consider `C[C@@]1(c2ccc(OC(F)(F)F)cc2)C[C@@](O)(c2ccccn2)CO1` (single isomer, unassigned), for which the Kb in data set [1] amounted to 1120 nM. The figures for the CL free in the data set with Liver microsome [2] and with Liver microsome [3] were 333 mL/min/kg and 67 mL/min/kg, respectively.
In the case of `C[C@@]1(c2ccc(OC(F)(F)F)cc2)C[C@](O)(c2ccccn2)CO1`, in data set [1], the Kb is 1710 nM. Moreover, the results for the CL free in the data set on Liver microsome [2] and with Liver microsome [3] were 383 mL/min/kg and 217 mL/min/kg, respectively.
Taken in the same sequence, the figures for `O[C@@]1(c2ccccn2)CC[C@H](c2ccc(C(F)(F)F)cc2)C1` were 610 nM, 350 mL/min/kg and 400 mL/min/kg.
As to `O[C@]1(c2ccccn2)CC[C@H](c2ccc(C(F)(F)F)cc2)C1`, the Kb in data set [1] was 540 nM. Further, the CL free with Liver microsome [2] came out at 1430 mL/min/kg; in the data set on Liver microsome [3] it was 333 mL/min/kg.
With `O[C@H](c1ccccn1)[C@]1(c2ccc(Cl)c(Cl)c2)CCO1`, in data set [1], the Kb turned out to be 150 nM. In addition, the CL free in the data set on Liver microsome [2] was 50 mL/min/kg; in the data set with Liver microsome [3] it was 67 mL/min/kg.
In the case of `O[C@H](c1ccccn1)C1(c2ccc(Cl)c(Cl)c2)CC(F)(F)C1`, the Kb in data set [1] is 80 nM. Also, the values for the CL free in the data set with Liver microsome [2] and in the data set on Liver microsome [3] were 850 mL/min/kg and 250 mL/min/kg, respectively.
Take `O[C@H](c1ncccn1)C1(c2ccc(Cl)c(Cl)c2)CCC1`: in data set [1], the Kb was 370 nM. Also, the values for the CL free in the data set with Liver microsome [2] and with Liver microsome [3] were 833 mL/min/kg and 267 mL/min/kg, respectively.
For `OC(c1ccccn1)C1(c2ccc(C(F)(F)F)cc2)CNC1` (stereo not given), the Kb in data set [1] turned out to be 6680 nM. Also, the CL free was found to be 50 mL/min/kg in the data set with Liver microsome [2] and 33 mL/min/kg with Liver microsome [3].
